Test results taken from ChEMBL document CHEMBL1255287, “Induction of L1 and L2 beta-lactamase production in Stenotrophomonas maltophilia is dependent on an AmpR-type regulator” (2008).
Converted amounts (≈) assume the structure as drawn. The source made the active and inactive calls. The calls are words filed in the database; no cut-off is given here.

Columns and labels:
[1] = tested on: Stenotrophomonas maltophilia; assay: Antimicrobial activity against Stenotrophomonas maltophilia K279a expressing beta-lactamase L1 and L2 by agar dilution method; assay type: functional
Method in brief: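 MICs by BSAC standard agar dilution on Mueller-Hinton agar against wild-type K279a and its ampR frameshift derivative.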

[2] = tested on: Stenotrophomonas maltophilia; assay: Antimicrobial activity against Stenotrophomonas maltophilia K279a harboring -121 frameshift mutation in ampR gene by agar dilution method; assay type: functional
Method in brief: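 MICs by BSAC standard agar dilution on Mueller-Hinton agar against S. maltophilia K279a carrying a frameshift-disrupted ampR (ampRFS); values in mg/liter.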

[3] = tested on: Stenotrophomonas maltophilia; assay: Induction of beta-lactamase L1 expression in Stenotrophomonas maltophilia K279a at 5 to 20 mg/L after 2 hrs […]; assay type: functional, organism-based
Method in brief: (§1)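 Cells at OD600 0.4 grown 2 h with inducer at the stated concentration. Nitrocefin-hydrolysing activity measured in cell extracts, total first, then L2 alone after adding EDTA to 100 μM (inhibits L1). L1 = total − L2. Specific activity divided by that of an identically treated uninduced culture gives fold induction. Mean of three experiments.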

[4] = tested on: Stenotrophomonas maltophilia; assay: Induction of beta-lactamase L2 expression in Stenotrophomonas maltophilia K279a at 5 to 20 mg/L after 2 hrs […]; assay type: functional, organism-based; method in brief: as §1
[5] = tested on: Stenotrophomonas maltophilia; assay: Induction of beta-lactamase L1 expression in Stenotrophomonas maltophilia M1 mutant assessed as L1 activity at 10 mg/L after 2 hrs by […] method; assay type: functional
Method in brief: (§2)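 Nutrient broth cultures were grown to OD600 0.4, then exposed to 10 mg/liter imipenem as inducer for 2 h. Uninduced cultures were grown to OD600 0.6. Total nitrocefin-hydrolysing specific activity of cell extracts was read spectrophotometrically, then reassayed after adding EDTA to 100 μM to inhibit L1. Values are percent L1 or L2 of total activity, as means of three experiments.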

[6] = tested on: Stenotrophomonas maltophilia; assay: Induction of beta-lactamase L2 expression in Stenotrophomonas maltophilia M1 mutant assessed as L2 activity at 10 mg/L after 2 hrs by […] method; assay type: functional; method in brief: as §2
[7] = tested on: Stenotrophomonas maltophilia; assay: Induction of beta-lactamase L1 expression in Stenotrophomonas maltophilia M2 mutant assessed as L1 activity at 10 mg/L after 2 hrs by […] method; assay type: functional; method in brief: as §2
[8] = tested on: Stenotrophomonas maltophilia; assay: Induction of beta-lactamase L2 expression in Stenotrophomonas maltophilia M2 mutant assessed as L2 activity at 10 mg/L after 2 hrs by […] method; assay type: functional; method in brief: as §2
[9] = tested on: Stenotrophomonas maltophilia; assay: Induction of beta-lactamase L1 expression in Stenotrophomonas maltophilia K279a at 0.1 to 0.8 mg/L after 2 hrs […]; assay type: functional, organism-based; method in brief: as §1
[10] = tested on: Stenotrophomonas maltophilia; assay: Induction of beta-lactamase L2 expression in Stenotrophomonas maltophilia K279a at 0.1 to 0.8 mg/L after 2 hrs […]; assay type: functional, organism-based; method in brief: as §1

| SMILES | MIC [1] | MIC [2] | further results |
| --- | --- | --- | --- |
| CC(C)(O/N=C(\C(=O)N[C@@H]1C(=O)N2C(C(=O)[O-])=C(C[n+]3ccccc3)CS[C@H]12)c1csc(N)n1)C(=O)O [CEFTAZIDIME] | 128 µg/mL (≈ 234 µM) | < 4 µg/mL | – |
| C[C@@H](O)[C@H]1C(=O)N2C(C(=O)O)=C(S[C@@H]3CN[C@H](C(=O)N(C)C)C3)[C@H](C)[C@H]12 [MEROPENEM] | 64 µg/mL (≈ 167 µM) | < 4 µg/mL | – |
| CO[C@@]1(NC(=O)Cc2cccs2)C(=O)N2C(C(=O)O)=C(COC(N)=O)CS[C@@H]21 | – | – | Activity [3]: Active; Activity [4]: Active |
| CCN1CCN(C(=O)N[C@@H](C(=O)N[C@@H]2C(=O)N3[C@@H]2SC(C)(C)[C@@H]3C(=O)O)c2ccccc2)C(=O)C1=O [PIPERACILLIN] | 2050 µg/mL (≈ 3960 µM) | 32 µg/mL | – |
| CO/N=C(\C(=O)N[C@@H]1C(=O)N2C(C(=O)O)=C(COC(C)=O)CS[C@H]12)c1csc(N)n1 [CEFOTAXIME] | 1020 µg/mL (≈ 2250 µM) | < 4 µg/mL | – |
| CC1(C)S[C@@H]2[C@H](NC(=O)[C@H](N)c3ccccc3)C(=O)N2[C@H]1C(=O)O [AMPICILLIN] | 2050 µg/mL (≈ 5860 µM) | 8 µg/mL | – |
| C[C@@H](O)[C@H]1C(=O)N2C(C(=O)O)=C(SCCNC=N)C[C@H]12 [IMIPENEM ANHYDROUS] | 64 µg/mL (≈ 214 µM) | < 4 µg/mL | Activity [5]: 66%; Activity [6]: 34%; Activity [7]: 61%; Activity [8]: 39%; Activity [9]: Active; Activity [10]: Active |
